The text below walks through data of the RNAGym collection of RNA variant scans (doi:10.1126/science.aae0568).

This sample holds only a part of the variants without activity. Bounds are passed on as bounds.

The labels stand for the following.
B1: tRNA (parent)
chain: GUUCCGUUGGCGUAAUGGUAACGCGUCUCCCUCCUAAGGAGAAGACUGCGGGUUCGAGUCCCGUACGGAACG

In this data set the parent is B1. In words: yeast fitness relative to wild type (ratio to wild type); higher = fitter; tRNA-Arg(CCU), competitive growth, 37 C, YPD. A digest of the protocol:
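Variants of the tRNA-Arg(CCU) gene, chemically synthesised with a 3% per-site mutation rate at 69 sites, were placed at the native genomic locus in Saccharomyces cerevisiae. The pooled strains were competed in YPD at 37°C for 24 hours in six parallel replicates. Gene amplicons from the start population and from each end population were read by 100-nucleotide paired-end sequencing. Darwinian fitness relative to wild type came from changes in genotype frequencies; genotypes needed ≥ 100 starting reads, and estimates < 0.5 were set to 0.5.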
On to C5U U26A G56C A65C, for which the yeast fitness was 0.53.
For the variant C5U U28A A69C, the yeast fitness worked out at 0.541.
The value for C5U U7G A14G C30A A65C was 0.704; that for C5U G52A was 0.697.
The value for C5U G52A C66U was 0.584; that for C5U U26G G58A was 0.924.
The value for C5U U8C C27U G48A C62A C66U was not above 0.5.
For the variant C5U U16G A40G A42U G52A, the yeast fitness was not above 0.5.
The value for C5U U32C A57C was 0.583.
With C5U U7A A45G G67A the figure was not above 0.5; with G6A A15C A36C A42U A43G C55G C61U, not above 0.5; with C5U U16A G38A A42G U64G, not above 0.5.
The value for C5U U13C C61U was 0.673; that for C5U U19C C66U was 0.82; that for C5U U19C C66G was 0.606.
C5U U7A C62A A69G A70G: the yeast fitness was not above 0.5.
The value for G6A A14G C31U A36G was not above 0.5; that for C5U U47A G48C G51A C61A was 0.564.
The value for C5U U7A C34U G56A G67A was not above 0.5; that for C5U U7C C24G C27A was not above 0.5.
With G6A A15G A65U the figure was 0.607.
Take C5U G51C C55A C62U A65U A69U: the yeast fitness was not above 0.5.
As for C5U U16A C33U C61G A70U, the yeast fitness is not above 0.5.
With C5U G50A C66U the figure was 0.637; with C5U G50A C66A, not above 0.5.
With C5U U13C C24G U26C A37G G38U U54G C61G the figure was not above 0.5; with C5U G50C G51C G56C G67A, not above 0.5.
With G6A A15C U16A A21G U26A C30U C61A A69U the figure was not above 0.5; with C5U U13A C27G A57C G67A A69U, not above 0.5.
As to C5U G48A G51C, the yeast fitness is not above 0.5.
With C5U U32A C34A A65C the figure was not above 0.5.
With C5U U32G G63C C66U the figure was not above 0.5.
The value for C5U U13G A69U was 0.76.
Take C5U U26G C33G G50C: the yeast fitness is not above 0.5.
On to C5U U8C C30G C31G A65C, for which the yeast fitness was not above 0.5.
As to C5U U19C, the yeast fitness stood at 0.963.
With C5U U19C G67C A70U the figure was not above 0.5; with C5U U16C G18A C30A G58A G68U, not above 0.5; with C5U U26C A36C U64A, not above 0.5.
The value for G6A A15U G23A was 0.525.
With C5U U32C G39A C60U C61G G68C the figure was not above 0.5; with C5U U16C C55A, 0.627; with C5U U19G A37G C66U A69U, 0.547.
On to G6A A14G C24A C31U A40U A70G, for which the yeast fitness was not above 0.5.
The value for C5U U16G U35A was not above 0.5.
With G6A A14C G41A A42U G56A G63C the figure was 0.665.
The value for C5U U26A G48C A57G was not above 0.5; that for C5U U16A U47C was 0.785.
On to C5U U26C, for which the yeast fitness was found to be 0.862.
Turning to G6A A15U U59A G68C, the yeast fitness is not above 0.5.
With C5U U47A G48C G51A the figure was not above 0.5; with C5U U7G A40G A57U, not above 0.5; with C5U U8G U28C A36G, not above 0.5.
With C5U U32C C49G G68C the figure was 0.593; with C5U U35A A36G, 0.673.
With C5U G50C A70U the figure was 0.575.
C5U U19A G38C C62G G68C: the yeast fitness was 0.62.
For the variant C5U U32C C33U C62U A65G, the yeast fitness is not above 0.5.
With C5U U13A C46A C62U C66U the figure was not above 0.5; with G6A, 0.965; with G6A A15C C27A C61G U64C A70U, not above 0.5.
C5U U7A C30A G58C: the yeast fitness came out at 0.543.
With C5U U32G C33G the figure was not above 0.5; with C5U G56A A65U, 0.854.
With C5U U19A G25C A43U the figure was 0.758; with C5U U35G A65U, 0.576; with C5U U47A, 1.06.
With C5U G50C G67A the figure was not above 0.5; with G6A A20C A40C A42U G56A C66G, not above 0.5; with C5U U32C A70U, 0.66.
For C5U U7C G68C, the yeast fitness was not above 0.5.
With C5U U19C A43U the figure was 1.09.
With C5U U16A C34A A70G the figure was not above 0.5; with G6A A15C C22U C33G C62A G63C, 0.753.
With C5U U47G G50C the figure was 0.575.
As to C5U U26A C46G, the yeast fitness was determined as 0.717.
The value for C5U U16G G41C G51A C60G A70U was not above 0.5; that for C5U U28G C30G A40C A42U was not above 0.5; that for C5U U8A A21G C49U G63C was not above 0.5.
Regarding C5U U19C C55A G58C, the yeast fitness is not above 0.5.
As for G6A A14U C31G G38A, the yeast fitness was not above 0.5.
In the case of C5U U13A, the yeast fitness was 0.842.
Turning to C5U U13C, the yeast fitness was 0.911.
With C5U U19C U28A C66U G68A the figure was not above 0.5; with C5U U35C A36G, 0.801.
The value for G6A A15C C22G A43C G50A was not above 0.5; that for C5U G50A G63A was 0.608; that for C5U U35A G48C C61U was 0.57.
With G6A A14C A42U G56A G63C the figure was 0.511; with C5U U28C C29G C61U, 0.563; with C5U G51A G56A A65C, not above 0.5.
Turning to C5U U7C U26C U28C C29G C34A, the yeast fitness came to 0.659.
With C5U U13A C62U A65C the figure was not above 0.5.
With C5U U8A G18C G23A the figure was not above 0.5; with C5U U19C G56C U59A A65G, not above 0.5; with C5U U19C C24G C61A A70G, not above 0.5.
With C5U G52A G63C the figure was not above 0.5.
For G6A A14U C55A, the yeast fitness is 0.552.
The value for C5U U16G A43U G58A was not above 0.5; that for G6A A15C C27A C61G A70U was 0.579; that for C5U U8C C29G U53G was not above 0.5.
On to C5U U32C A42G, for which the yeast fitness turned out to be 0.531.
With C5U U19A G51C G58A the figure was not above 0.5; with G6A A14C A42U G63C, not above 0.5; with C5U U16G A65G C66U, not above 0.5.
With C5U U8G A20G C34A the figure was not above 0.5.
C5U U8A G38C A42C G63A: the yeast fitness was determined as 0.534.
The value for C5U U13A C29G C31A G63C was 0.533.
With C5U U28C A36C A40C A42U the figure was not above 0.5; with C5U U19C G52A, 0.625; with C5U U16A G23A G25C, not above 0.5.
Regarding C5U U7G C30U G51C C61A, the yeast fitness was not above 0.5.
The value for C5U U7A G10A G48C was not above 0.5.
The value for C5U U28C C61U was 0.705.
With C5U U53G C62A the figure was not above 0.5; with G6A A15G U54G C55U, not above 0.5; with C5U G58A C61U A70G, 0.797.
C5U U13A C24U A45C: the yeast fitness amounted to 0.671.
The value for C5U U8A A65U was not above 0.5.
The value for C5U U7C A45C was 0.74; that for C5U U28G A40C was 0.613; that for C5U U7G C30A A65C was 1.07.
With G6A A15G U28G A42U G48A the figure was not above 0.5; with C5U U8C U26A, 0.727; with C5U U35G U47A G48A A65U, 0.557.
As to C5U U16G A43G G67C, the yeast fitness is not above 0.5.
With C5U U16A G63A, the yeast fitness is not above 0.5.
As to C5U G52C C66U, the yeast fitness amounted to 0.57.
The value for G6A A14U A15U C31G was 0.668.
With C5U U35C A69U the figure was 0.536.
With C5U U19C U26A C62A the figure was not above 0.5; with C5U U28G A42U, not above 0.5.
Consider C5U U19C C29U A42C A57G, for which the yeast fitness was not above 0.5.
With C5U U32G A36U G68C the figure was not above 0.5.
Take C5U U8C G41C: the yeast fitness stood at 0.542.
Regarding C5U U28C C29G, the yeast fitness is not above 0.5.
The value for C5U G50C was 0.699; that for G6A A15G C46U C66U was 0.77.
With C5U U53G the figure was 0.617.
With G6A A14C G58A the figure was 0.613; with C5U U7A A14G, 0.538; with C5U U16C C31A G67C, not above 0.5.
On to C5U U28G C29U G50C, for which the yeast fitness was not above 0.5.
With G6A A14G C33A G39C the figure was not above 0.5; with C5U U13A G38C U47G C62U, not above 0.5.
Take G6A A14U A57G U64G: the yeast fitness was not above 0.5.
The value for C5U U8C A20G C30A G68U was not above 0.5.
As to C5U U19C A37G G63C, the yeast fitness is not above 0.5.
The value for G6A A14U A57G U59C was not above 0.5.
The value for C5U U8A was 0.632.
As for C5U U35C C62U G68C, the yeast fitness was not above 0.5.
With C5U U28C C46A C66G the figure was 0.534; with C5U U7A A65C, 0.64.
With G6A A14U U64G the figure was 0.664; with C5U U8A G68A, 0.544; with C5U U7C C24A C61U, not above 0.5.
The value for G6A A15C A20U was 0.56.
For the variant G6A A15C A20G, the yeast fitness is not above 0.5.
With C5U U32G A36U the figure was not above 0.5.
With C5U U16A C33U C49A the figure was not above 0.5; with C5U U13A C29A C31G, not above 0.5; with C5U U8A C61U, 0.548.
With G6A A15C A36U A65C the figure was not above 0.5.
Take G6A A14G C49U: the yeast fitness was 0.57.
The value for C5U U19A G48A was 0.741; that for C5U U64A G67U was not above 0.5.
For C5U U47C G51A, the yeast fitness came out at 0.548.
